In ChEMBL document CHEMBL5331128, “Alicyclic Ring Size Variation of 4-Phenyl-2-naphthoic Acid Derivatives as P2Y14 Receptor Antagonists” (J Med Chem, 2023):
Calls of active or inactive are those of the source.

Tests used:
[1] = Stability in human plasma assessed as half life at 1 uM and measured at 120 mins by LC-MS/MS analysis; assay type: ADME, cell-free; conditions: 2 h, 1 µM
[2] = Prodrug conversion in CD-1 mouse assessed as 4-(4-((1S,4S,5S)-2-azabicyclo[2.2.1]heptan-5-yl)phenyl)-7-(4-(trifluoromethyl)phenyl)-2-naphthoic acid excretion in urine at 10 mg/kg,sc and measured upto 24 hrs by LC-MS/MS analysis; assay type: ADME, organism-based; conditions: in vivo
Summary of the method: (§1)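 Female CD1 mice given mono-ester prodrug subcutaneously at 10 mg/kg. Released parent acid followed in plasma (peak concentration, t1/2, AUCinf) and total amount excreted in urine.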

[3] = Prodrug conversion in CD-1 mouse plasma assessed as AUC (0 to infinity) of 4-(4-((1S,4S,5S)-2-azabicyclo[2.2.1]heptan-5-yl)phenyl)-7-(4-(trifluoromethyl)phenyl)-2-naphthoic acid at 10 mg/kg,sc and measured upto 24 hrs by LC-MS/MS analysis; assay type: ADME, organism-based; design: dose 10 mg/kg, time < 24 hrs, route sc; conditions: in vivo; summary of the method: as §1
[4] = Prodrug conversion in CD-1 mouse plasma assessed as half life of 4-(4-((1S,4S,5S)-2-azabicyclo[2.2.1]heptan-5-yl)phenyl)-7-(4-(trifluoromethyl)phenyl)-2-naphthoic acid at 10 mg/kg,sc and measured upto 24 hrs by LC-MS/MS analysis; assay type: ADME, organism-based; conditions: in vivo
Summary of the method: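 Ester prodrug given subcutaneously at 10 mg/kg to female CD1 mice. Plasma levels of the released active acid followed over time, with half-life derived for the active drug.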

Mus musculus [5] = assay: Antiallodynic activity in CCI surgery neuropathic pain Hsd:ICR mouse model assessed as reversal of mechano-allodynia by measuring paw withdrawal threshold at 10 micromol/kg,ip and measured upto 5 days by von frey test; assay type: functional, organism-based; conditions: dose 10.0 µmol/kg, time <= 5.0 day
Summary of the method: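 CCI neuropathic pain in adult male Hsd:ICR (CD-1) mice (20–30 g). Single i.p. injection on day 7 after sciatic nerve constriction, at peak pain. Vehicle 10% (Kolliphor HS 15:DMSO 5:95) in saline, 0.2 mL. Paw withdrawal threshold by von Frey filaments on ipsilateral and contralateral hindpaws. Mean ± SD; two-way ANOVA with Dunnett's test versus day 0 and day 7.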

[6] = Stability in mouse plasma assessed as half life at 1 uM and measured at 120 mins by LC-MS/MS analysis; assay type: ADME, cell-free
Mus musculus [7] = assay: Antiallodynic activity in CCI surgery neuropathic pain Hsd:ICR mouse model assessed as reversal of mechano-allodynia by measuring paw withdrawal threshold at 10 micromol/kg,po and measured upto 6 hrs by von frey test; assay type: functional, organism-based; conditions: dose 10.0 µmol/kg
Summary of the method: (§2)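 CCI neuropathic pain in adult male CD-1 mice. Single oral gavage dose of 10 μmol/kg on day 7 post-surgery. Vehicle 5% DMSO + 10% (Kolliphor HS 15:DMSO 5:95) in 0.5% methylcellulose, 0.2 mL. Von Frey paw withdrawal threshold on both hindpaws. Mean ± SD; two-way ANOVA with Dunnett's test.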

Mus musculus [8] = assay: Antiallodynic activity in CCI surgery neuropathic pain Hsd:ICR mouse model assessed as reversal of mechano-allodynia by measuring paw withdrawal threshold at 10 micromol/kg,po and measured at 1 hrs by von frey test; assay type: functional, organism-based; conditions: dose 10.0 µmol/kg; summary of the method: as §2
[9] = Prodrug conversion in CD-1 mouse plasma assessed as Cmax of 4-(4-((1S,4S,5S)-2-azabicyclo[2.2.1]heptan-5-yl)phenyl)-7-(4-(trifluoromethyl)phenyl)-2-naphthoic acid at 10 mg/kg,sc and measured from 2 to 4 hrs by LC-MS/MS analysis; assay type: ADME, organism-based; design: time upper 4 hrs, time lower 2 hrs, dose 10 mg/kg, route sc; conditions: in vivo; summary of the method: as §1
[10] = AUC (0 to infinity) in CD-1 mouse at 10 mg/kg,po and measured upto 24 hrs by LC-MS/MS analysis; assay type: ADME, organism-based; design: time < 24 hrs, dose 10 mg/kg, route po; conditions: in vivo
Summary of the method: (§3)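 Female CD1 mice given double ester/carbamate prodrug by oral gavage. Plasma levels of both prodrug and released parent acid followed over time to give Cmax, t1/2, AUCinf and %F.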

[11] = Prodrug conversion in CD-1 mouse plasma assessed as Cmax of 4-(4-(piperidin-4-yl)phenyl)-7-(4-(trifluoromethyl)phenyl)-2-naphthoic acid at 10 mg/kg,po and measured upto 24 hrs by LC-MS/MS analysis; assay type: ADME, organism-based; design: dose 10 mg/kg, time < 24 hrs, route po; conditions: in vivo; summary of the method: as §3
[12] = Oral bioavailability in CD-1 mouse at 10 mg/kg and measured upto 24 hrs by LC-MS/MS analysis; assay type: ADME, organism-based; conditions: in vivo; summary of the method: as §3
[13] = Prodrug conversion in CD-1 mouse plasma assessed as Tmax of 4-(4-(piperidin-4-yl)phenyl)-7-(4-(trifluoromethyl)phenyl)-2-naphthoic acid at 10 mg/kg,po and measured upto 24 hrs by LC-MS/MS analysis; assay type: ADME, organism-based; conditions: in vivo
Summary of the method: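 Double prodrug of the active acid given by oral gavage to female CD1 mice. Plasma levels of prodrug and released active drug followed over time to establish the conversion course. Peak time read for the active drug.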

[14] = Cmax in CD-1 mouse at 10 mg/kg,po and measured at 1 hrs by LC-MS/MS analysis; assay type: ADME, organism-based; design: dose 10 mg/kg, time 1 hrs, route po; conditions: in vivo; summary of the method: as §3
[15] = Prodrug conversion in CD-1 mouse plasma assessed as AUC (0 to infinity) of 4-(4-(piperidin-4-yl)phenyl)-7-(4-(trifluoromethyl)phenyl)-2-naphthoic acid at 10 mg/kg,po and measured upto 24 hrs by LC-MS/MS analysis; assay type: ADME, organism-based; design: time < 24 hrs, dose 10 mg/kg, route po; conditions: in vivo; summary of the method: as §3
[16] = Half life in CD-1 mouse at 10 mg/kg,po and measured upto 24 hrs by LC-MS/MS analysis; assay type: ADME, organism-based; conditions: in vivo; summary of the method: as §3

t1/2 [1] | Drug excretion [2] | AUC [3] | t1/2 [4] | half-life at 1 µM [6] | Cmax [9] | AUC(0-inf) [10] | Cmax [11] | bioavailability [12] | Tmax [13] | Cmax [14] | AUC [15] | t1/2 [16] | SMILES | Activity (Mus musculus [5]) | Activity (Mus musculus [7]) | Activity (Mus musculus [8])
> 12 h | 1550 ng | 15300 ng·h/mL | 2.63 h | 1.5 min | 2000 ng/mL | – | – | – | – | – | – | – | CN(C)C(=O)COC(=O)c1cc(-c2ccc([C@H]3C[C@H]4C[C@@H]3CN4)cc2)c2ccc(-c3ccc(C(F)(F)F)cc3)cc2c1 | Active | Active | Active
– | – | – | – | – | – | 1780 ng·h/mL | 33 ng/mL | 6.9% | 7 h | 2000 ng/mL | 515 ng·h/mL | 1.45 h | CCOC(=O)N1CCC(c2ccc(-c3cc(C(=O)OCC(=O)N(C)C)cc4cc(-c5ccc(C(F)(F)F)cc5)ccc34)cc2)CC1 | Active | Active | –
